ChEMBL document CHEMBL4024792, “(N-Hydroxycarbonylbenylamino)quinolines as Selective Histone Deacetylase 6 Inhibitors Suppress Growth of Multiple Myeloma in Vitro and in Vivo” (J Med Chem, 2018)
Activity calls are given as the source filed them. The rule behind the calls is not given here.

Assays:
RPMI-8226 [1] = test: Cell cycle arrest in human RPMI8226 cells assessed as accumulation at G0/G1 phase at 5 uM after 24 hrs by propidium iodide staining based flow cytometry (reference value: 44.67%); type: functional
U-266 [2] = test: Cell cycle arrest in human U266 cells assessed as accumulation at S phase at 5 uM after 24 hrs by propidium iodide staining based flow cytometry (reference value: 14.05%); type: functional
U-266 [3] = test: Cell cycle arrest in human U266 cells assessed as accumulation at G2/M phase at 5 uM after 24 hrs by propidium iodide staining based flow cytometry (reference value: 35.13%); type: functional
NCI-H929 [4] = test: Cell cycle arrest in human NCI-H929 cells assessed as accumulation at G0/G1 phase at 5 uM after 24 hrs by propidium iodide staining based flow cytometry (reference value: 49.39%); type: functional
NCI-H929 [5] = test: Cell cycle arrest in human NCI-H929 cells assessed as accumulation at S phase at 5 uM after 24 hrs by propidium iodide staining based flow cytometry (reference value: 13.5%); type: functional
RPMI-8226 [6] = test: Cell cycle arrest in human RPMI8226 cells assessed as accumulation at sub-G1 phase at 5 uM after 24 hrs in presence of bortezomib by propidium iodide staining based flow cytometry (reference value: 12.25%); type: functional
RPMI-8226 [7] = test: Cell cycle arrest in human RPMI8226 cells assessed as accumulation at S phase at 5 uM after 24 hrs in presence of bortezomib by propidium iodide staining based flow cytometry (reference value: 19.53%); type: functional
RPMI-8226 [8] = test: Cell cycle arrest in human RPMI8226 cells assessed as accumulation at G2/M phase at 5 uM after 24 hrs in presence of bortezomib by propidium iodide staining based flow cytometry (reference value: 23.94%); type: functional
U-266 [9] = test: Cell cycle arrest in human U266 cells assessed as accumulation at G0/G1 phase at 5 uM after 24 hrs in presence of bortezomib by propidium iodide staining based flow cytometry (reference value: 40.29%); type: functional
U-266 [10] = test: Cell cycle arrest in human U266 cells assessed as accumulation at S phase at 5 uM after 24 hrs in presence of bortezomib by propidium iodide staining based flow cytometry (reference value: 14.05%); type: functional
NCI-H929 [11] = test: Cell cycle arrest in human NCI-H929 cells assessed as accumulation at sub-G1 phase at 5 uM after 24 hrs in presence of bortezomib by propidium iodide staining based flow cytometry (reference value: 5.59%); type: functional
NCI-H929 [12] = test: Cell cycle arrest in human NCI-H929 cells assessed as accumulation at G0/G1 phase at 5 uM after 24 hrs in presence of bortezomib by propidium iodide staining based flow cytometry (reference value: 49.39%); type: functional
NCI-H929 [13] = test: Cell cycle arrest in human NCI-H929 cells assessed as accumulation at S phase at 5 uM after 24 hrs in presence of bortezomib by propidium iodide staining based flow cytometry (reference value: 13.5%); type: functional
RPMI-8226 [14] = test: Induction of apoptosis in human RPMI8226 cells at 5 uM after 24 hrs by Annexin V/propidium iodide staining based flow cytometry; type: functional, cell-based
U-266 [15] = test: Induction of apoptosis in human U266 cells at 5 uM after 24 hrs by Annexin V/propidium iodide staining based flow cytometry; type: functional, cell-based
NCI-H929 [16] = test: Induction of apoptosis in human NCI-H929 cells at 5 uM after 24 hrs in presence of bortezomib by Annexin V/propidium iodide staining based flow cytometry; type: functional, cell-based
RPMI-8226 [17] = test: Induction of apoptosis in human RPMI8226 cells at 5 uM after 24 hrs in presence of bortezomib by Annexin V/propidium iodide staining based flow cytometry; type: functional, cell-based
RPMI-8226 [18] = test: Antitumor activity against human RPMI8226 cells xenografted in nude mouse assessed as tumor growth inhibition at 30 mg/kg, iv or ip administered for 5 days followed by 2 days off for 35 days cotreated with bortezomib relative to control; type: functional; conditions: read-out: TGI
Outline: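 RPMI 8226 cells (1 × 10^7) implanted s.c. in eight-week-old male nude mice. At mean tumor volume 200 mm3, mice randomized into four groups (n = 8). Caliper measurement every 3–4 days, volume L×W²/2. %TGI computed from treated versus control volume changes relative to time 0.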

[19] = Stability in Sprague-Dawley rat hepatocytes assessed as parent compound remaining at 10 uM after 60 mins by LC-MS/MS analysis; type: ADME, cell-based, Hepatocyte; conditions: read-out: Stability
Outline: (§1)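 Cryopreserved hepatocytes (Sprague-Dawley rat, beagle dog, human) incubated with compound at 10 µM, 37 °C, for up to 4 h. About 0.5×10^6 cells/well for rat and dog, 0.24×10^6 for human.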

[20] = Stability in beagle dog hepatocytes assessed as parent compound remaining at 10 uM after 60 mins by LC-MS/MS analysis; type: ADME, cell-based, Canis lupus familiaris, Hepatocyte; conditions: read-out: Stability; outline: as §1
[21] = Stability in human hepatocytes assessed as parent compound remaining at 10 uM after 60 mins by LC-MS/MS analysis; type: ADME, cell-based, Hepatocyte; conditions: read-out: Stability; outline: as §1
[22] = Half life in beagle dog hepatocytes at 10 uM by LC-MS/MS analysis; type: ADME, cell-based, Canis lupus familiaris, Hepatocyte
Outline: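 Substrate depletion in cryopreserved hepatocytes (male SD rat, male beagle dog, human). Compound at 10 µM incubated at 37 °C for up to 4 h. Cell density approximately 0.5 × 10^6 hepatocytes/well for rat and dog, 0.24 × 10^6/well for human. Half-life and CLint derived from depletion; % remaining at 60 min also reported.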

[23] = Intrinsic clearance in beagle dog hepatocytes at 10 uM by LC-MS/MS analysis; type: ADME, cell-based, Canis lupus familiaris, Hepatocyte; conditions: read-out: CLH; outline: as §1
[24] = Apparent permeability from basolateral to apical side in human Caco2 cells at 10 uM after 2 hrs by LC-MS/MS analysis; type: ADME, cell-based; conditions: Caco-2
Outline: (§2)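 Caco-2 cells seeded at 8.4 × 10^4 cells/cm2 on polycarbonate inserts for 21 days. For A→B, donor was apical (HBSS/MES pH 6.5, 10 µM compound) and receiver basolateral (HBSS/HEPES pH 7.4). For B→A, donor was basolateral (HBSS/HEPES pH 7.4, 10 µM) and receiver apical (HBSS/MES pH 6.5). Incubated at 37 °C for 2 h. Receiver sampled at 30, 60, 90 and 120 min, donor at 0 and 120 min.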

[25] = Apparent permeability from basolateral to apical side in human Caco2 cells assessed as drug recovery at 10 uM after 2 hrs by LC-MS/MS analysis; type: ADME, cell-based; conditions: Caco-2, read-out: Drug recovery; outline: as §2
Salmonella typhimurium [26] = test: Mutagenicity in Salmonella typhimurium TA98 assessed as increase in number of revertant colonies at 3 to 3000 ug/plate in absence of S9 fraction by Ames test; type: toxicity; conditions: salmonella enterica subsp. enterica serovar typhimurium
Outline: (§3)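 Ames test, TA98 and TA100. Overnight broth cultures preincubated 20 min at 35-37 °C with compound (DMSO stock) plus Aroclor 1254-induced rat liver S9 mix or PBS, then plated in top agar with 0.05 mM histidine/biotin. Final 3-3000 µg/plate; revertants counted after 72 h at 37 °C. ≥3-fold over vehicle = mutagenic; ≤50% = cytotoxic.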

Salmonella typhimurium [27] = test: Mutagenicity in Salmonella typhimurium TA100 assessed as increase in number of revertant colonies at 3 to 3000 ug/plate in presence of S9 fraction by Ames test; type: toxicity; conditions: salmonella enterica subsp. enterica serovar typhimurium; outline: as §3
Salmonella typhimurium [28] = test: Mutagenicity in Salmonella typhimurium TA100 assessed as increase in number of revertant colonies at 3 to 3000 ug/plate in absence of S9 fraction by Ames test; type: toxicity; conditions: salmonella enterica subsp. enterica serovar typhimurium; outline: as §3

O=C(NO)c1ccc(CNc2cccc3cccnc23)cc1
Activity (RPMI-8226 [1]): 41.95%
Activity (U-266 [2]): 6.12%
Activity (U-266 [3]): 23.3%
Activity (NCI-H929 [4]): 35.59%
Activity (NCI-H929 [5]): 8.55%
Activity (RPMI-8226 [6]): 84.18%
Activity (RPMI-8226 [7]): 2.46%
Activity (RPMI-8226 [8]): 2.33%
Activity (U-266 [9]): 25.75%
Activity (U-266 [10]): 7.56%
Activity (NCI-H929 [11]): 74.13%
Activity (NCI-H929 [12]): 15.77%
Activity (NCI-H929 [13]): 8.6%
Activity (RPMI-8226 [14]): Active
Activity (U-266 [15]): Active
Activity (NCI-H929 [16]): Active
Activity (RPMI-8226 [17]): Active
inhibition in vivo at 30 mg/kg (RPMI-8226 [18]): 86.2%
remaining at 1 h, 10 µM [19]: 28.4%
remaining at 1 h, 10 µM [20]: 70.6%
remaining at 1 h, 10 µM [21]: 86.4%
half-life at 10 µM [22]: 1.97 h
CLint scaled at 10 µM [23]: 39.6 mL/min/kg
Papp B→A at 2 h, 10 µM [24]: 20.1 ×10⁻⁶ cm/s
recovery at 2 h, 10 µM [25]: 69%
Activity (Salmonella typhimurium [26]): Non-Toxic
Activity (Salmonella typhimurium [27]): Non-Toxic
Activity (Salmonella typhimurium [28]): Non-Toxic
